According to ChEMBL document CHEMBL2384964, “Dual-acting histone deacetylase-topoisomerase I inhibitors” (Bioorg Med Chem Lett, 2013):
The source made the active and inactive calls. No cut-off for these calls is given here.

Assays:
DU-145 = assay: Cytotoxicity against human DU145 cells assessed as inhibition of cell viability after 72 hrs by MTS assay; format: functional, cell-based; settings: DU-145, 72 h
How it was run: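 DU-145 prostate carcinoma cells exposed to compound for 72 h; viability read by MTS assay. IC50 values are means of two experiments, each run in triplicate.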

[1] = molecular target: T1, Histone deacetylase (Homo sapiens) (UniProt Q13547+O15379+Q9UBN7+Q92769+Q9UQL6+Q8WUI4+Q9BY41+Q96DB2+P56524+Q9UKV0+Q969S8); assay: Inhibition of HDAC in human DU145 cells assessed as upregulation of p21waf1 expression after 24 hrs by Western blot analysis; format: cell-based; settings: DU-145
How it was run: (§1)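 DU-145 cells treated for 24 h at 2.5 and 5.0 μM (SAHA, conjugates) or 0.1 and 0.5 μM (SN-38); lysates immunoblotted for p21waf1, with actin as loading control.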

Histone deacetylase = assay: Inhibition of HDAC in human HeLa cells using Fluor-de-Lys as substrate after 15 mins by fluorescence assay; format: cell-based
[2] = molecular target: T2, Protein deacetylase HDAC6 (Homo sapiens, UniProt Q9UBN7); assay: Inhibition of HDAC6 in human HeLa cells using Fluor-de-Lys as substrate after 15 mins by fluorescence assay; format: cell-based
T2 sequence (Q9UBN7 whole entry): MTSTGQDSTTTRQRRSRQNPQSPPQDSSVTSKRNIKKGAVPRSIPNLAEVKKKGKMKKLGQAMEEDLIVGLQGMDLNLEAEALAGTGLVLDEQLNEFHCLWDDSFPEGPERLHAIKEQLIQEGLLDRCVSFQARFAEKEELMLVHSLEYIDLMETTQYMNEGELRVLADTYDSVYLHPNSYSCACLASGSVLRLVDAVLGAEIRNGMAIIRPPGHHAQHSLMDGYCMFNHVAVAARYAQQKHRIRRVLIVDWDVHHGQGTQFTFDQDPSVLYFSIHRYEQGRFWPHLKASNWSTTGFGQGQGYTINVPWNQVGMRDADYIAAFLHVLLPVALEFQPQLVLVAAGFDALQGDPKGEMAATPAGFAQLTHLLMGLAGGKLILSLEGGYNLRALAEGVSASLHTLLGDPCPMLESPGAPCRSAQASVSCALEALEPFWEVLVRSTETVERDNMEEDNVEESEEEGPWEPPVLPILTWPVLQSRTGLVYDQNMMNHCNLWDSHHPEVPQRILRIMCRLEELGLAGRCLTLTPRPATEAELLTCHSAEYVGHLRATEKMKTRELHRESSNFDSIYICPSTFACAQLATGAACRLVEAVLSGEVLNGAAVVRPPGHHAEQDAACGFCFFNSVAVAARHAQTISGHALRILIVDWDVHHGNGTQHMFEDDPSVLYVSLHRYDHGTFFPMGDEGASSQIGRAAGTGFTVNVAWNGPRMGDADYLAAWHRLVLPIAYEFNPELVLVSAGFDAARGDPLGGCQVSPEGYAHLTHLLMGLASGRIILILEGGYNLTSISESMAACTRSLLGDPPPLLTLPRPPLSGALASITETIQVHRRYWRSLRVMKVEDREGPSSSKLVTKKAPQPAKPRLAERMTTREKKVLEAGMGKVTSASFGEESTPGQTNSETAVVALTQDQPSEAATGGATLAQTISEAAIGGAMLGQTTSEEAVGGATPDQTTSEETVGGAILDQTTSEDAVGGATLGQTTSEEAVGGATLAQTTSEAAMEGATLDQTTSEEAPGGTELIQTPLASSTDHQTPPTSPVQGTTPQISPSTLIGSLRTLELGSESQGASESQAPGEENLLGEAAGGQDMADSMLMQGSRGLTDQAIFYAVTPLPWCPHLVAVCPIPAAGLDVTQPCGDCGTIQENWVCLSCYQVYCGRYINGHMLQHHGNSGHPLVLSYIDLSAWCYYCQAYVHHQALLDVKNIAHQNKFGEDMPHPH

[3] = molecular target: T3, Histone deacetylase 8 (Homo sapiens) (UniProt Q9BY41); assay: Inhibition of HDAC8 in human HeLa cells using Fluor-de-Lys as substrate up to 10 uM after 15 mins by fluorescence assay; format: cell-based
T3 sequence (whole entry): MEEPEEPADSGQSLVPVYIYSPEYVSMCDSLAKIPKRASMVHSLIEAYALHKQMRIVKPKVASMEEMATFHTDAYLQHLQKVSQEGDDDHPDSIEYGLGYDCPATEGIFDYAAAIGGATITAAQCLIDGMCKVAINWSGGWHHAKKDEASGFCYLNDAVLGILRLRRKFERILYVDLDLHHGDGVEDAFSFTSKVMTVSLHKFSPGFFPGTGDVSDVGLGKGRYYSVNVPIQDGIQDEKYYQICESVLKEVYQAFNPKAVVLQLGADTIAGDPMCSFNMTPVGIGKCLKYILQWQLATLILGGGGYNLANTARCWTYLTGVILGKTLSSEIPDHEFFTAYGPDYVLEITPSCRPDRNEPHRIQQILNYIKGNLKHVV
How it was run: (§2)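 Run by a contract testing laboratory, duplicate wells at each concentration; values reported with standard error.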

Histone deacetylase 1 [4] = molecular target: T4, Histone deacetylase 1 (Homo sapiens, UniProt Q13547); assay: Inhibition of HDAC1 in human HeLa cells using Fluor-de-Lys as substrate after 15 mins by fluorescence assay; format: cell-based
[5] = molecular target: T5, DNA topoisomerase 1 (Homo sapiens) (UniProt P11387); assay: Inhibition of topoisomerase-1 (unknown origin) assessed as reduction of pBR322 plasmid DNA relaxation at 50 uM after 30 mins by agarose gel electrophoresis
T5 sequence (whole entry): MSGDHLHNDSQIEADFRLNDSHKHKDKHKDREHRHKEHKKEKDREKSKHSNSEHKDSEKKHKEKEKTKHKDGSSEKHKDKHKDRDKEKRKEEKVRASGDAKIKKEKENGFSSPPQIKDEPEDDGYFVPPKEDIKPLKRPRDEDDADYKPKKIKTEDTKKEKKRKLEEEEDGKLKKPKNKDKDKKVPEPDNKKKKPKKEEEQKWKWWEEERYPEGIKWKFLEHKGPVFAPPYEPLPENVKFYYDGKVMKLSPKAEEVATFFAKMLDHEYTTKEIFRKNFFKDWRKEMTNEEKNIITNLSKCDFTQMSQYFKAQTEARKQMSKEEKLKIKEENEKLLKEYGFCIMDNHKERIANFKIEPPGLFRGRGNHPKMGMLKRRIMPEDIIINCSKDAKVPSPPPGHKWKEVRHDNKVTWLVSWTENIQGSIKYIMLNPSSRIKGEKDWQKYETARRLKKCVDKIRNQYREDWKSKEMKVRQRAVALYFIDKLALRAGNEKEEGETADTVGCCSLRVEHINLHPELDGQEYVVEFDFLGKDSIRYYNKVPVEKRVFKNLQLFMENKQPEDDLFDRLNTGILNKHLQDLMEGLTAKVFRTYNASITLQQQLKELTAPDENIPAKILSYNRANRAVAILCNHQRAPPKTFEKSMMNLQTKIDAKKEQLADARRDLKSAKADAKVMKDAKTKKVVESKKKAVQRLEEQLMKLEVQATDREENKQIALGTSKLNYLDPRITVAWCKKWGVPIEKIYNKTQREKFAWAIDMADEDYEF
How it was run: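 Supercoiled pBR322 plasmid incubated with Topo I, test agents at 50 μM, SN-38 as positive control. Reactions stopped with SDS, run on agarose gel, DNA stained with a nucleic acid dye; relaxation judged by band migration.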

[6] = molecular target: T1, Histone deacetylase (Homo sapiens); assay: Inhibition of HDAC in human HeLa cells using Fluor-de-Lys as substrate up to 10 uM after 15 mins by fluorescence assay; format: cell-based
How it was run: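 Enzyme source is HeLa cell nuclear extract with a fluorogenic substrate; fluorescence read near 460 nm. Compound-only wells without enzyme give background (camptothecin emits at 434 nm), which is subtracted. Each value from three independent experiments.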

Histone deacetylase 1 [7] = molecular target: T4, Histone deacetylase 1; assay: Inhibition of HDAC1 in human HeLa cells using Fluor-de-Lys as substrate up to 10 uM after 15 mins by fluorescence assay; format: cell-based; how it was run: as §2
Histone deacetylase 8 = molecular target: T6, Histone deacetylase 8 (Homo sapiens, UniProt Q9BY41); assay: Inhibition of HDAC8 in human HeLa cells using Fluor-de-Lys as substrate after 15 mins by fluorescence assay; format: cell-based
T6 sequence (Q9BY41 whole entry): T3 sequence (whole entry)

[8] = molecular target: T1, Histone deacetylase (Homo sapiens); assay: Inhibition of HDAC in human DU145 cells assessed as upregulation of p21waf1 expression at 0.1 to 0.5 uM after 24 hrs by Western blot analysis; format: cell-based; settings: DU-145; how it was run: as §1

T4 sequence (Q13547 whole entry): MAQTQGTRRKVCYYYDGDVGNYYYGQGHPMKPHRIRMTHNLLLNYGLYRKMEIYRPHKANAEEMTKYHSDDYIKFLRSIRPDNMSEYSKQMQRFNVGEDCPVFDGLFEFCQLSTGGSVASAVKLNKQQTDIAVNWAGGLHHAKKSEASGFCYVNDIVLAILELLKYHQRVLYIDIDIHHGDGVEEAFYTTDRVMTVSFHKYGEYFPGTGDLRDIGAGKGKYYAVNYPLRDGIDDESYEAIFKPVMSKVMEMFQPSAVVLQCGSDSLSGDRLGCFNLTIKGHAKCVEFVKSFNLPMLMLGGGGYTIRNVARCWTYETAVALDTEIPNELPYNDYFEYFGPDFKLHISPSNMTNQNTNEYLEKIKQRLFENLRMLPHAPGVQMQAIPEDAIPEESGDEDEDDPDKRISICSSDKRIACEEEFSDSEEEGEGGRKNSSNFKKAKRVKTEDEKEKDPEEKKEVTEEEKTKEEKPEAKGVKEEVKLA

| Structure (SMILES) | IC50 (DU-145) [nM] | inhibition [1] | IC50 (Histone deacetylase) [nM] | IC50 [2] [nM] | inhibition [3] | IC50 (Histone deacetylase 1 [4]) [nM] | Topo I inhibition (active/inactive) [5] | inhibition [6] | inhibition (Histone deacetylase 1 [7]) | IC50 (Histone deacetylase 8) [nM] | inhibition [8] |
| --- | --- | --- | --- | --- | --- | --- | --- | --- | --- | --- | --- |
| CCc1c2c(nc3ccc(OCc4cn(CCCCCC(=O)NO)nn4)cc13)-c1cc3c(c(=O)n1C2)COC(=O)[C@]3(O)CC | 2050 | Dose-dependent effect | 120.7 | 42 | inactive | 129 | Active |  |  |  |  |
| CC[C@@]1(O)C(=O)OCc2c1cc1n(c2=O)Cc2cc3cc(OCc4cn(CCCCC(=O)NO)nn4)ccc3nc2-1 | 2500 |  | 144.5 | 260 | inactive | 116 | Active |  |  |  |  |
| CCc1c2c(nc3ccc(OCc4cn(CCCC(=O)NO)nn4)cc13)-c1cc3c(c(=O)n1C2)COC(=O)[C@]3(O)CC | 6270 |  |  | 85 |  |  | Active | inactive | inactive | 1730 |  |
| CC[C@@]1(O)C(=O)OCc2c1cc1n(c2=O)Cc2cc3cc(OCc4cn(CCCCCC(=O)NO)nn4)ccc3nc2-1 | 1950 | Dose-dependent effect | 112.2 |  |  |  | Active |  |  |  |  |
| CC[C@@]1(O)C(=O)OCc2c1cc1n(c2=O)Cc2cc3cc(OCc4cn(CCCCCCC(=O)NO)nn4)ccc3nc2-1 | 2030 |  | 56.2 | 81 |  | 37 | Active |  |  | 1050 |  |
| CCc1c2c(nc3ccc(O)cc13)-c1cc3c(c(=O)n1C2)COC(=O)[C@]3(O)CC [7-ETHYL-10-HYDROXYCAMPTOTHECIN] | 110 |  |  |  |  |  |  | inactive |  |  | Active |
| CCc1c2c(nc3ccc(OCc4cn(CCCCCCCC(=O)NO)nn4)cc13)-c1cc3c(c(=O)n1C2)COC(=O)[C@]3(O)CC | 3510 |  | 212.3 | 75 |  | 369 | Active |  |  | 2600 |  |
| CCc1c2c(nc3ccc(OCc4cn(CCCCC(=O)NO)nn4)cc13)-c1cc3c(c(=O)n1C2)COC(=O)[C@]3(O)CC | 4250 |  | 155.4 |  |  |  | Active |  |  |  |  |
| CCc1c2c(nc3ccc(OCc4cn(CCCCCCC(=O)NO)nn4)cc13)-c1cc3c(c(=O)n1C2)COC(=O)[C@]3(O)CC | 3110 |  | 64.65 | 36 | inactive | 50 | Active |  |  |  |  |
